Source: ChEMBL document CHEMBL5260840 (J Med Chem, 2019)
Active and inactive are the calls of the source. The rule behind the calls is not given here.

Assays:
[1] = target: T1, von Hippel-Lindau disease tumor suppressor/Bromodomain-containing protein 7 (Homo sapiens) (UniProt Q9NPI1+P40337); test: PROTAC activity at VHL/BRD7 in human Ri-1 cells assessed as BRD7 protein degradation in the presence of MG132 by Western blot analysis; assay type: cell-based
[2] = target: T1, von Hippel-Lindau disease tumor suppressor/Bromodomain-containing protein 7 (Homo sapiens); test: PROTAC activity at VHL/BRD7 in human Ri-1 cells assessed as BRD7 protein degradation in the presence of MLN4924 by Western blot analysis; assay type: cell-based
[3] = Kinetic aqueous solubility of the compound by laser nephelometry; assay type: physicochemical; conditions: read-out: Kinetic_solubility
Method in brief: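 Laser nephelometry. DMSO stocks serially diluted from 10 mM to 0.5 mM, then mixed into water to give final 250–12 µM with 2.5% final DMSO. Triplicate aliquots read immediately.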

[4] = Stability in human plasma at 10 uM measured upto 180 mins by UPLC-MS/MS analysis; assay type: ADME, cell-free; conditions: 3 h
[5] = target: T1, von Hippel-Lindau disease tumor suppressor/Bromodomain-containing protein 7 (Homo sapiens); test: PROTAC activity at VHL/BRD7 in human Ri-1 cells assessed as BRD7 protein degradation at 100 nM incubated for 4 hrs by MS proteomics analysis; assay type: cell-based
[6] = tested on: A204; test: Antiproliferative activity against human A204 cells assessed as inhibition of cell growth incubated for 7 days by CellTiterGlo assay; assay type: functional, cell-based; conditions: A204, 168 h
[7] = target: T2, von Hippel-Lindau disease tumor suppressor/Bromodomain-containing protein 9 (Homo sapiens) (UniProt Q9H8M2+P40337); test: PROTAC activity at VHL/BRD9 in human Ri-1 cells assessed as BRD9 protein degradation at 100 nM pre-incubated for 30 mins with VH298 followed by compound addition and measured after 4 hrs by Western blot analysis; assay type: cell-based
T2 sequence (P40337 whole entry, looked up): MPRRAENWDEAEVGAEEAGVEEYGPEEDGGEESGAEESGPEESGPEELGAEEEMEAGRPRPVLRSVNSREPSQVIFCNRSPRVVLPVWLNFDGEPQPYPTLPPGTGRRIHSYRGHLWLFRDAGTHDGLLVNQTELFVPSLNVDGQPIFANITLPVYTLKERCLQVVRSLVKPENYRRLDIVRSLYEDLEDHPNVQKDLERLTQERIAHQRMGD
T2 sequence (Q9H8M2 whole entry, looked up): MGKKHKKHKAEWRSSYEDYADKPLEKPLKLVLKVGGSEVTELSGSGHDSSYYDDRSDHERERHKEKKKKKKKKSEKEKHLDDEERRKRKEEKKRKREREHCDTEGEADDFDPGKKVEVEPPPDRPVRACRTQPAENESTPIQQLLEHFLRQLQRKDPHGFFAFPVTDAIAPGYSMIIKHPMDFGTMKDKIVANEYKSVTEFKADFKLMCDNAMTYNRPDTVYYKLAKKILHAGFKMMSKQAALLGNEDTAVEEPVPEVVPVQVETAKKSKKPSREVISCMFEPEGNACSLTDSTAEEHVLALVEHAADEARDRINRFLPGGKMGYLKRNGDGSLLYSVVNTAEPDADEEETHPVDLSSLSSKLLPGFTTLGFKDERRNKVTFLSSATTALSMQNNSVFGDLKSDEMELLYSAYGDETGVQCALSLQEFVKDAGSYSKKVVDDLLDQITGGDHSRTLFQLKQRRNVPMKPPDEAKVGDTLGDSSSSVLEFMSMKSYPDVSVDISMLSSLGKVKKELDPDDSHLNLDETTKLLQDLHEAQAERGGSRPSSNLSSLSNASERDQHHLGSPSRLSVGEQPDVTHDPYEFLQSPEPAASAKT

[8] = target: T1, von Hippel-Lindau disease tumor suppressor/Bromodomain-containing protein 7 (Homo sapiens); test: PROTAC activity at VHL/BRD7 in human Ri-1 cells assessed as BRD7 protein degradation at 100 nM pre-incubated for 30 mins with VH298 followed by compound addition and measured after 4 hrs by Western blot analysis; assay type: cell-based
[9] = target: T2, von Hippel-Lindau disease tumor suppressor/Bromodomain-containing protein 9 (Homo sapiens); test: PROTAC activity at VHL/HiBiT-tagged BRD9 expressed in HEK293 assessed as BRD9 ubiquitination at 1 uM measured upto 60 mins by NanoBRET assay; assay type: cell-based
[10] = target: T1, von Hippel-Lindau disease tumor suppressor/Bromodomain-containing protein 7 (Homo sapiens); test: PROTAC activity at VHL/HiBiT-tagged BRD7 expressed in HEK293 assessed as BRD7 ubiquitination at 1 uM measured upto 60 mins by NanoBRET assay; assay type: cell-based
[11] = target: T1, von Hippel-Lindau disease tumor suppressor/Bromodomain-containing protein 7 (Homo sapiens); test: PROTAC activity at VHL/BRD7 in human Ri-1 cells assessed as remaining BRD7 protein level at 100 nM incubated for 24 hrs by Western blot analysis relative to control; assay type: cell-based
Method in brief: (§1)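 Ri-1 cells exposed to compound for the stated time before harvest; BRD9, BRD7 and β-actin measured by Western blot, band intensities quantified and set against DMSO-treated control.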

[12] = target: T1, von Hippel-Lindau disease tumor suppressor/Bromodomain-containing protein 7 (Homo sapiens); test: PROTAC activity at VHL/BRD7 in human Ri-1 cells assessed as remaining BRD7 protein level at 100 nM incubated for 4 hrs by Western blot analysis relative to control; assay type: cell-based; method in brief: as §1
[13] = target: T1, von Hippel-Lindau disease tumor suppressor/Bromodomain-containing protein 7 (Homo sapiens); test: PROTAC activity at VHL/BRD7 in human Ri-1 cells assessed as remaining BRD7 protein level at 10 nM incubated for 1 hrs by Western blot analysis relative to control; assay type: cell-based
[14] = target: T2, von Hippel-Lindau disease tumor suppressor/Bromodomain-containing protein 9 (Homo sapiens); test: PROTAC activity at VHL/BRD9 in human Ri-1 cells assessed as remaining BRD9 protein level at 100 nM incubated for 24 hrs by Western blot analysis relative to control; assay type: cell-based; method in brief: as §1
[15] = target: T2, von Hippel-Lindau disease tumor suppressor/Bromodomain-containing protein 9 (Homo sapiens); test: PROTAC activity at VHL/BRD9 in human Ri-1 cells assessed as remaining BRD9 protein level at 10 nM incubated for 4 hrs by Western blot analysis relative to control; assay type: cell-based; method in brief: as §1
[16] = target: T2, von Hippel-Lindau disease tumor suppressor/Bromodomain-containing protein 9 (Homo sapiens); test: PROTAC activity at VHL/BRD9 in human Ri-1 cells assessed as remaining BRD9 protein level at 100 nM incubated for 4 hrs by Western blot analysis relative to control; assay type: cell-based; method in brief: as §1
[17] = target: T2, von Hippel-Lindau disease tumor suppressor/Bromodomain-containing protein 9 (Homo sapiens); test: PROTAC activity at VHL/BRD9 in human Ri-1 cells assessed as remaining BRD9 protein level at 100 nM incubated for 30 mins by Western blot analysis relative to control; assay type: cell-based; method in brief: as §1
[18] = target: T2, von Hippel-Lindau disease tumor suppressor/Bromodomain-containing protein 9 (Homo sapiens); test: PROTAC activity at VHL/BRD9 in human Ri-1 cells assessed as remaining BRD9 protein level at 10 nM incubated for 30 mins by Western blot analysis relative to control; assay type: cell-based; method in brief: as §1
[19] = target: T2, von Hippel-Lindau disease tumor suppressor/Bromodomain-containing protein 9 (Homo sapiens); test: PROTAC activity at VHL/BRD9 in human Ri-1 cells assessed as remaining BRD9 protein level at 1 uM incubated for 8 hrs by Western blot analysis relative to control; assay type: cell-based; method in brief: as §1
[20] = target: T1, von Hippel-Lindau disease tumor suppressor/Bromodomain-containing protein 7 (Homo sapiens); test: PROTAC activity at VHL/BRD7 in human Ri-1 cells assessed as remaining BRD7 protein level at 1 uM incubated for 8 hrs by Western blot analysis relative to control; assay type: cell-based
[21] = target: T2, von Hippel-Lindau disease tumor suppressor/Bromodomain-containing protein 9 (Homo sapiens); test: PROTAC activity at VHL/BRD9 in human Ri-1 cells assessed as remaining BRD9 protein level at 1 nM incubated for 8 hrs by Western blot analysis relative to control; assay type: cell-based; method in brief: as §1
[22] = target: T2, von Hippel-Lindau disease tumor suppressor/Bromodomain-containing protein 9 (Homo sapiens); test: PROTAC activity at VHL/BRD9 in human Ri-1 cells assessed as remaining BRD9 protein level at 0.1 nM incubated for 8 hrs by Western blot analysis relative to control; assay type: cell-based; method in brief: as §1
[23] = target: T2, von Hippel-Lindau disease tumor suppressor/Bromodomain-containing protein 9 (Homo sapiens); test: PROTAC activity at VHL/BRD9 in human Ri-1 cells assessed as remaining BRD9 protein level at 10000 nM incubated for 2 hrs by Western blot analysis relative to control; assay type: cell-based; method in brief: as §1
[24] = target: T2, von Hippel-Lindau disease tumor suppressor/Bromodomain-containing protein 9 (Homo sapiens); test: PROTAC activity at VHL/BRD9 in human Ri-1 cells assessed as remaining BRD9 protein level at 10 nM incubated for 2 hrs by Western blot analysis relative to control; assay type: cell-based; method in brief: as §1
[25] = target: T2, von Hippel-Lindau disease tumor suppressor/Bromodomain-containing protein 9 (Homo sapiens); test: PROTAC activity at VHL/BRD9 in human Ri-1 cells assessed as remaining BRD9 protein level at 1 nM incubated for 2 hrs by Western blot analysis relative to control; assay type: cell-based; method in brief: as §1
[26] = target: T1, von Hippel-Lindau disease tumor suppressor/Bromodomain-containing protein 7 (Homo sapiens); test: PROTAC activity at VHL/BRD7 in human Ri-1 cells assessed as remaining BRD7 protein level at 100 nM incubated for 8 hrs by Western blot analysis relative to control; assay type: cell-based; method in brief: as §1
[27] = target: T1, von Hippel-Lindau disease tumor suppressor/Bromodomain-containing protein 7 (Homo sapiens); test: PROTAC activity at VHL/BRD7 in human Ri-1 cells assessed as remaining BRD7 protein level at 1 nM incubated for 8 hrs by Western blot analysis relative to control; assay type: cell-based
[28] = target: T1, von Hippel-Lindau disease tumor suppressor/Bromodomain-containing protein 7 (Homo sapiens); test: PROTAC activity at VHL/BRD7 in human Ri-1 cells assessed as remaining BRD7 protein level at 10 nM incubated for 2 hrs by Western blot analysis relative to control; assay type: cell-based
[29] = target: T2, von Hippel-Lindau disease tumor suppressor/Bromodomain-containing protein 9 (Homo sapiens); test: PROTAC activity at VHL/BRD9 in human Ri-1 cells assessed as maximal degradation by Western blot analysis relative to control; assay type: cell-based; method in brief: as §1
[30] = target: T1, von Hippel-Lindau disease tumor suppressor/Bromodomain-containing protein 7 (Homo sapiens); test: PROTAC activity at VHL/BRD7 in human Ri-1 cells assessed as maximal degradation by Western blot analysis relative to control; assay type: cell-based

T1 sequence (P40337 whole entry, looked up): as the sequence (P40337 whole entry, looked up) above
T1 sequence (Q9NPI1 whole entry, looked up): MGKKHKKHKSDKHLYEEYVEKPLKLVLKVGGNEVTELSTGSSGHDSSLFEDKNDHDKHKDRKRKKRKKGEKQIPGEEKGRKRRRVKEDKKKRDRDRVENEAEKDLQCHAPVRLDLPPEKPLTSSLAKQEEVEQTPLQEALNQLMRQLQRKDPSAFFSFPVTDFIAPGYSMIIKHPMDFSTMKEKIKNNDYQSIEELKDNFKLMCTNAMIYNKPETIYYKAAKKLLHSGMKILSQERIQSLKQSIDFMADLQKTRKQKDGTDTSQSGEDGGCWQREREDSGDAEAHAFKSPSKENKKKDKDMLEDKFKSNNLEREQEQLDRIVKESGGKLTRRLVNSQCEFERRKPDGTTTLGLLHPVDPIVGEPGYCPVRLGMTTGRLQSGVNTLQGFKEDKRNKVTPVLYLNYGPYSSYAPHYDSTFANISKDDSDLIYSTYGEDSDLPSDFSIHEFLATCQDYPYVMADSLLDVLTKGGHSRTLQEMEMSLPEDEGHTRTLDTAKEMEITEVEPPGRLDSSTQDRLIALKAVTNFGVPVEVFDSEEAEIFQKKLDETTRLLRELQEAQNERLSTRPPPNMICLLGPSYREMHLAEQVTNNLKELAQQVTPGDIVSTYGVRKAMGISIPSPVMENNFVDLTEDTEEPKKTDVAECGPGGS

With `COc1cc(-c2cn(C)c(=O)c3cnccc23)cc(OC)c1CN1CCN(CCCCCOc2cc(-c3scnc3C)ccc2CNC(=O)[C@@H]2C[C@@H](O)CN2C(=O)[C@@H](NC(=O)C2(F)CC2)C(C)(C)C)CC1` the Activity [1] was “inactive”, the Activity [2] was “inactive” and the solubility kinetic [3] was at most 100 µM. For the same compound, the Stability [4] was “Stable”, the Activity [5] was “Active” and the IC50 [6] was 39.8 nM. For the same compound, the Activity [7] was “inactive”, the Activity [8] was “inactive” and the Activity [9] was “Active”. The Activity [10] was “Active”, the Activity [11] was 4% and the Activity [12] was 7%. The Activity [13] was 70%, the Activity [14] was 2% and the Activity [15] was 31%. The Activity [16] was 10%, the Activity [17] was 48% and the Activity [18] was 50%. For the same compound, the Activity [19] was 16%, the Activity [20] was 5% and the Activity [21] was 62%. It also gave an Activity [22] of 80%, an Activity [23] of 89% and an Activity [24] of 35%. It also gave an Activity [25] of 98%, an Activity [26] of 5% and an Activity [27] of 100%. It also gave an Activity [28] of 52%, an Emax [29] of over 90% and an Emax [30] of over 90%.
